# UCH37 DUB inh = inhibitors of human UCH37 deubiquitinase, primary screen, biochemical, Ub-AMC cleavage, fluorescence; Ubiquitin carboxyl-terminal hydrolase isozyme L5 (Homo sapiens), Q9Y5K5; purified proteasome/UCH37; inhibition, % (concentration not given with the values); 330,000 tested, 0.33% active;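 active = mean inhibition over replicate wells above about 20%, limit read from the data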;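 also: 0% = compound-free wells with enzyme and 100% = wells lacking proteasome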
# Target sequence (Q9Y5K5 whole entry, looked up): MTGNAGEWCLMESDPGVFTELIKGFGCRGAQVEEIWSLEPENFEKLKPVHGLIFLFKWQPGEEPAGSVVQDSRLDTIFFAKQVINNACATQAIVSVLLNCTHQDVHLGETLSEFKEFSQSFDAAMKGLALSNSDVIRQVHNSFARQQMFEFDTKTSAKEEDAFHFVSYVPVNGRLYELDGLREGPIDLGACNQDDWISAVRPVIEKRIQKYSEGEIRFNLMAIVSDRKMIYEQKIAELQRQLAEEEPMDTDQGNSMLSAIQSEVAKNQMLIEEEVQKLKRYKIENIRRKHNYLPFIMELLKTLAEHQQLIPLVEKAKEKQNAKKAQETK
#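 Signal – fluorescence, ex 355 nm, em 460 nm · System – Proteasome-bound UCH37 · Input – 0.15 nM proteasome as dispensed · Timing – 30 min preincubation with enzyme, 25 min cleavage at room temperature · Read-out basis – percent inhibition of cleavage signal versus uninhibited and no-proteasome wells · Medium – Tris-HCl pH 7.4 with ATP-MgCl2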
# UPR XBP1 act = activators of adaptive XBP1 UPR arm, primary screen, cell-based, CHO-XBP1 luciferase reporter, luminescence, uHTS | 330,000 tested, 0.33% active | activation, % at 20 µM | AID 463104, 2010 | IRE1-XBP1 UPR activation; percent of tunicamycin response, DMSO as zero;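 active = versus positive control, 20 µM dose yields 30% or more activation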;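 also: 100% = tunicamycin at 10 µg/mL and 0% = DMSO only wells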
#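 Material: CHO-XBP1 cells stably carrying IRE1-XBP1-driven luciferase reporter / Amount: 1000 cells per well / Compound: 20 µM, 1% DMSO / Times: 6 h treatment, 37 °C / Detection: luciferase luminescence / Measure: % activation of reporter signal versus tunicamycin and DMSO controls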
# CHOP inh = inhibitors of CHOP promoter induction, primary screen, cell-based, unfolded protein response, luciferase reporter; CHO-K1 CHOP-promoter luciferase, tunicamycin-induced, 15-18 h; inhibition, % at 10 µM; 220,000 tested, 3.8% active;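 active = compounds that reduced the stress-induced luciferase reporter signal by more than about 70% of percent inhibition, limit read from the data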;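 also: 0% = tunicamycin plus vehicle and 100% = wells without tunicamycin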
# UPR CHOP act = activators of apoptotic CHOP UPR arm, primary screen, cell-based, CHO-CHOP luciferase reporter, luminescence, uHTS. 330,000 tested, 0.34% active. AID 449763, 2010. UPR activation; percent of tunicamycin response over DMSO baseline. activation, % at 10 µM;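 active = at 10 µM dose, activation of 40% or more, normalized to positive control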;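 also: 100% = tunicamycin at 10 µg/mL and 0% = DMSO alone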
#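 System: CHO-CHOP luciferase reporter cell line | Buffer or medium: F12 medium containing 10% fetal bovine serum | Doses: One dose, 10 µM in 0.5% DMSO | Times: 6 h compound exposure at 37 °C after overnight seeding | Signal: Luciferase luminescence | Read-out: % activation vs tunicamycin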
# CTSL1 counter = Fasciola hepatica cathepsin L1 inhibitors, primary screen, counter-screen for PFM18AAP inhibitor project, biochemical, QFRET, fluorogenic peptide substrate; recombinant F. hepatica cathepsin L1, Z-Leu-Arg-MCA fluorescence; inhibition, % at 5.96 µM; 300,000 tested, 0.49% active;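 active = inhibition above the mean of all tested compounds plus 3 SD, set per screening campaign, cut at about 17% in these data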;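 also: 0% = plate median of test compound wells and 100% = 1 µM Z-Phe-Ala-diazomethylketone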
# * hit, by the source's call; i = inactive; . = no result shown. The sample as a whole holds a higher share of hits than the screen did.
SMILES,UCH37 DUB inh,UPR XBP1 act,CHOP inh,UPR CHOP act,CTSL1 counter
COc1ccc(C2=NN(C(=S)Nc3ccccc3)C(c3ccccc3)C2)cc1 (stereo unspecified),2,-1,-29,1,1
Cc1ccc(NC(=O)Nc2ccc(Cl)cc2)c(Br)c1,4,2,86*,9,-4
CC1(C)Cc2c(sc3nc(N/N=C/c4ccccc4)[nH]c(=O)c23)CO1,.,11,81*,3,2
O=C1N=c2ccc(Br)cc2=C1c1sc(=S)n(NS(=O)(=O)c2ccccc2)c1O,3,-1,15,-1,28*
NC(=NO)c1cccn1Cc1ccccc1[N+](=O)[O-],1,.,.,.,.
CC1=Nn2c(nnc2-c2cc(-c3ccccc3)n[nH]2)SC1,4,-2,10,-1,4
c1ccc(N2CCN(c3ccccc3)C2c2cccnc2)cc1,2,-1,8,1,-6
C/C(=N\Nc1ccc(F)cc1F)c1ccc(Br)s1,.,1,71*,0,1
O=C(CN1C(=O)NC2NC(=O)NC21)NN=Cc1ccccc1F (stereo unspecified),3,.,.,.,.
Cc1ccc(NCc2nnc(SCC(N)=O)o2)c(C)c1,-1,-3,-3,-1,1
CCN(CC)c1ccc(/C=N/Nc2nc3ccccc3[nH]2)c(O)c1,.,24,83*,13,-1
Cc1ccccc1CSc1nc(-c2ccccc2)cc(=O)[nH]1,5,-2,87*,1,0
CNS(=O)(=O)c1cccc(C(=O)OCC(=O)/C=C2/N(C)c3ccccc3C2(C)C)c1,-6,-2,73*,-1,4
CC(C)(C)OC(=O)CNC(=O)c1[nH]cnc1C(=O)Nc1ccc(CNC(=O)OC(C)(C)C)cc1,-1,-2,48,4,2
CC(C)(C)N/N=C1\CC(c2ccccc2)Oc2ccccc21 (stereo unspecified),.,1,73*,1,1
COc1cc(C=NNc2nc(Nc3ccc(C)cc3)nc(-n3nc(C)cc3C)n2)cc(OC)c1OC,-20,.,.,.,.
Cc1ccc(S(=O)(=O)C2CS(=O)(=O)CC2O)cc1 (stereo unspecified),0,-1,-26,0,2
O=C(CSc1nc(C2CC2)nc2ccccc12)N1CCc2ccccc2C1,.,-1,74*,0,0
COc1cc(C=NN2CCN(C3c4ccccc4-c4ccccc43)CC2)cc(OC)c1OC,5,.,.,.,.
Cc1cc(-c2ccccc2)nc(NN=Cc2ccc(O)cc2O)n1,-2,.,.,.,.
CN1c2ccccc2C(C)(C)[C@]12C=Cc1cc(O)ccc1O2,3,2,95*,-1,0
CCOc1ccc(OCC)c(NC(=O)C2CCN(c3nn4c(=O)cc(C)nc4s3)CC2)c1,23*,7,51,6,1
CCSc1nc2c([nH]c3ccccc32)c(=O)n1C,-4,0,77*,-2,2
Cc1ccccc1Cn1c(=O)n(Cc2ccco2)c(=O)c2ccccc21,4,0,88*,-1,0
Cc1ccc(OC(C)C(=O)Nc2ncc(Cl)cc2Cl)c([N+](=O)[O-])n1 (stereo unspecified),-26,-1,.,-1,.
SMILES,UCH37 DUB inh,UPR XBP1 act,CHOP inh,UPR CHOP act,CTSL1 counter
CCCCCCCCCC(=O)NN=C(C)c1cccnc1,6,.,.,.,.
CCCCCCCCn1cnc2c(N)c(C)c(C)cc21,2,2,81*,7,1
Cc1cccc(N2C(=O)N3[C@H]4c5ccccc5OC[C@@H]4[C@@H](c4ccccc4)[C@@]3(C)C2=O)c1,26*,-1,.,-1,.
CC1CCCCC1NC(=O)COC(=O)CNC(=O)c1cccc(F)c1 (stereo unspecified),0,-1,6,1,22*
Cc1ccc(/C=c2\sc3nc(-c4cccnc4)nn3c2=O)cc1,.,.,54,.,-2
O=C(CN1C(=O)/C(=C\c2ccc(F)cc2)Oc2ccccc21)N1CCN(c2ccccn2)CC1,i,19,90*,6,5
CN(C)c1ccc(C=NNC(=O)CN(c2ccccc2Cl)S(C)(=O)=O)cc1Br,8,.,.,.,.
Cc1ccc(-n2ncc3c(=O)n(-c4ccc(C)c(C)c4)c(C)nc32)cc1,0,1,73*,1,-2
Cc1ccc(C(=O)/C=C/c2cn(CN3CCN(C)CC3)c3ccccc23)cc1,-9,3,82*,6,1
CCOC(=O)Cc1ccc(NS(=O)(=O)c2ccc(SC)cc2)cc1,-1,-4,51,-2,2
Cc1nn(CC(O)c2ccccc2)c(C)c1Br (stereo unspecified),0,2,-6,2,0
Cc1cc(/C=C(/C#N)c2nc3ccccc3[nH]2)c(C)n1-c1cccc([N+](=O)[O-])c1,6,12,15,7,-1
Cc1ccc(-c2nc(CSCC(=O)N3CCOCC3)c(C)o2)cc1,2,0,8,1,-3
COCCCn1c(=C(C#N)C(=O)Nc2ccc(C(=O)O)cc2)sc(=Cc2cccc(OC)c2OC)c1=O,9,.,.,.,.
Cc1nc(N)nc(N)c1Oc1ccc(Cl)cc1,0,.,.,.,.
Cc1cccc(CCN2C(N(C)C)=NC[C@@H]2CC(C)C)c1,33*,0,.,1,-5
Cc1cccc(C(=O)Nc2ccccc2SCC(=O)Nc2ccc(C)c(Cl)c2)c1,0,-3,73*,0,-2
CCOc1cc([C@@H]2C[C@H]3CN(c4ccccc4)C(=O)[C@]34CCCN24)ccc1OC,-3,-4,84*,0,-1
Cc1cccc(NC(=O)CNc2cc(C)ccc2C)c1,0,0,77*,3,0
CN1/C(=C\C=C(/C#N)C(=O)Nc2ccc(Cl)cc2)C(C)(C)c2ccccc21,4,-2,75*,0,5
NC(Cc1ccc([N+](=O)[O-])cc1)=NOC(=O)COc1ccccc1Cl,0,.,.,.,.
CCOC(=O)c1c(C)[nH]c(C(=O)OCCOc2ccc(Cl)cc2)c1C,2,0,72*,0,3
c1ccc(CC2CCN(c3ncnc4sccc34)CC2)cc1,2,.,74*,.,.
COc1ccc(C2CC2C(C)=NOC(=O)c2ccc(F)cc2)cc1 (stereo unspecified),5,.,.,.,.
CCOP(=O)(OCC)C(NC(=O)c1cc([N+](=O)[O-])cc([N+](=O)[O-])c1)C(F)(F)F (stereo unspecified),1,-1,-7,0,40*
O=C(CCCCCn1c(=S)[nH]c2cc3c(cc2c1=O)OCO3)N1CCN(Cc2ccccc2)CC1,1,1,40,-2,2

# Screening data (PubChem BioAssay)
